Source: ChEMBL document CHEMBL1681731, “Synthesis, in vitro anti-inflammatory and cytotoxic evaluation, and mechanism of action studies of 1-benzoyl-β-carboline and 1-benzoyl-3-carboxy-β-carboline derivatives” (Bioorg Med Chem, 2011)
pEC50, pIC50: −log10 of the molar value. The source made the active and inactive calls. The rule behind the calls is not given here.

Assays:
[1] = test system: A549; experiment: Cytotoxicity activity against human A549 cells assessed as growth inhibition at 10 ug/ml after 72 hrs sulforhodamine B assay; type: functional; conditions: A549, 72 h
Summary of the method: (§1)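 Cells kept in RPMI-1640/10% FBS with antibiotics at 37 °C, 5% CO2. Trypsinized cells seeded and given compound from DMSO-diluted stock. Incubated 72 h, then fixed with 10% TCA. Stained 10 min with 0.4% sulforhodamine B in 1% HOAc, washed, dye dissolved in 10 mM Trizma. A515 read; growth relative to net protein increase of controls.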

[2] = Therapeutic index, ratio of CC50 for mouse […] cells to EC50 for inhibition of lipopolysaccharide/interferon-gamma induced nitric oxide production in mouse […] cells; type: cell-based; conditions: read-out: TI
[3] = Antiinflammatory activity against human neutrophil assessed as inhibition of N-formyl-l-methionyl phenylalanine/cytochalasin B-induced superoxide anion generation by spectrophotometry; type: functional, cell-based
Summary of the method: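 Ferricytochrome c (0.5 mg/mL) reduction, SOD-inhibitable, with 1 mM Ca2+. Neutrophils (6 × 10^5 cells/mL) equilibrated 2 min at 37 °C, then drug or 0.1% DMSO for 5 min. Cytochalasin B 1 µg/mL preincubation, then 100 nM FMLP for 3 min. A550 monitored continuously with stirring. IC50 computed; mean ± SEM, n = 3.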

[4] = test system: RAW264.7; experiment: Antiinflammatory activity against mouse RAW264.7 cells assessed as reduction of lipopolysaccharide/interferon-gamma induced PGE2 production at 10 uM after 18 hrs; type: functional; conditions: RAW264.7, 18 h
Summary of the method: (§2)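 RAW 264.7 macrophages (passages 9–20) stimulated with LPS/IFN-γ; compound tested at 1, 3 and 10 µM. Supernatant PGE2 measured by competitive EIA: anti-PGE2 antibody plus peroxidase-PGE2 tracer, 1 h RT; TMB/H2O2 30 min; H2SO4 stop; A450. Results given as % inhibition.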

[5] = Cytotoxicity activity against human KBVIN cells assessed as growth inhibition at 10 ug/ml after 72 hrs sulforhodamine B assay; type: functional; summary of the method: as §1
[6] = Cytotoxicity against mouse […] cells by MTT assay; type: functional
Summary of the method: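 Viability of RAW 264.7 cells taken as mitochondrial reduction of MTT to formazan. Formazan read at OD550.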

[7] = test system: RAW264.7; experiment: Antiinflammatory activity against mouse RAW264.7 cells assessed as reduction of lipopolysaccharide/interferon-gamma induced PGE2 production at 1 uM by EIA; type: functional; summary of the method: as §2
[8] = test system: KB; experiment: Cytotoxicity activity against human KB cells assessed as growth inhibition at 10 ug/ml after 72 hrs sulforhodamine B assay; type: functional; summary of the method: as §1
[9] = Antiinflammatory activity against human neutrophil assessed as inhibition of N-formyl-l-methionyl phenylalanine/cytochalasin B-induced elastase release; type: functional, cell-based
Summary of the method: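 Neutrophils (6 × 10^5/mL) supplemented with 100 µM MeO-Suc-Ala-Ala-Pro-Val-p-nitroanilide, equilibrated 2 min at 37 °C, then given drug or 0.1% DMSO vehicle for 5 min. Activated with 100 nM FMLP plus 0.5 µg/mL cytochalasin B. Absorbance at 405 nm followed continuously. Release expressed as percent of drug-free activated control. IC50 computed; mean ± SEM, n = 3.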

[10] = Antiinflammatory activity against mouse […] cells assessed as inhibition of lipopolysaccharide/interferon-gamma induced nitric oxide production; type: functional, cell-based; conditions: for pEC50: Mus musculus, read-out: EC50
Summary of the method: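 RAW 264.7 cells in DMEM/10% FCS, passages 9–20. Nitrite induced by LPS (1 µg/mL) plus IFN-γ (50 U/mL) for 18 h with or without compound. Griess reagent (1% sulfanilamide, 0.1% naphthylenediamine in 5% H3PO4) read at OD550. EC50 calculated.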

[11] = test system: RAW264.7; experiment: Antiinflammatory activity against mouse RAW264.7 cells assessed as reduction of lipopolysaccharide/interferon-gamma induced PGE2 production at 3 uM after 18 hrs; type: functional; conditions: RAW264.7, 18 h; summary of the method: as §2
[12] = test system: DU-145; experiment: Cytotoxicity activity against human DU145 cells assessed as growth inhibition at 10 ug/ml after 72 hrs sulforhodamine B assay; type: functional; conditions: DU-145, 72 h; summary of the method: as §1
[13] = test system: Radical scavenging activity; experiment: Antioxidant activity assessed as residual DPPH radical scavenging activity; type: functional

pIC50 [3] | pIC50 [9] | pEC50 [10] | EC50 [10] | Compound | GI50 [1] [µM] | selectivity ratio [2] | inhibition at 10 µM [4] [%] | GI50 [5] [µM] | CC50 [6] [µM] | inhibition at 1 µM [7] [%] | GI50 [8] [µM] | inhibition at 3 µM [11] [%] | GI50 [12] [µM] | Activity [13]
4.84 | 5.24 | 6.04 | – | CC(=O)c1nc(C(N)=O)cc2c1[nH]c1ccccc12 [STELLARINES A] | > 40 | 21 | 90 | > 40 | 19.8 | 0 | > 40 | 90 | > 40 | –
5.64 | 5.70 | 6.28 | – | O=C(O)c1cc2c([nH]c3ccccc32)c(C(=O)c2ccc(Br)cc2)n1 | > 40 | 20 | – | > 40 | 10.7 | 98 | > 40 | 100 | > 40 | inactive
< 4.52 | < 4.52 | 5.67 | – | Cc1ccccc1C(=O)c1nccc2c1[nH]c1ccccc12 | > 40 | > 2000 | 82 | > 40 | – | 0 | > 40 | 44 | > 40 | –
– | – | – | – | CC(=O)O[C@H]1C(=O)[C@@]2(C)[C@H]([C@H](OC(=O)c3ccccc3)[C@]3(O)C[C@H](OC(=O)[C@H](O)[C@@H](NC(=O)c4ccccc4)c4ccccc4)C(C)=C1C3(C)C)[C@]1(OC(C)=O)CO[C@@H]1C[C@@H]2O [PACLITAXEL] | 0.00558 | – | – | > 1 | – | – | 0.00487 | – | 0.00555 | –
< 4.52 | < 4.52 | 5.57 | – | O=C(c1ccccc1)c1nccc2c1[nH]c1ccccc12 | > 40 | 49 | 82 | > 40 | 131 | 0 | > 40 | 39 | > 40 | –
< 4.52 | < 4.52 | 6.52 | – | O=C(c1ccc(Br)cc1)c1nccc2c1[nH]c1ccccc12 | > 40 | 492 | – | > 40 | 149 | 98 | > 40 | 100 | > 40 | –
– | – | 5.68 | – | COc1ccc(C(O)c2nccc3c2[nH]c2ccccc23)cc1 (stereo not given) | – | 764 | 19 | – | 1590 | 0 | – | 0 | – | –
< 4.52 | < 4.52 | 5.90 | – | Cc1ccc(C(=O)c2nccc3c2[nH]c2ccccc23)cc1 | > 40 | 42 | 100 | > 40 | 52.8 | 25 | > 40 | 99 | > 40 | –
5.10 | < 4.52 | 6.51 | – | OC(c1ccccc1)c1nccc2c1[nH]c1ccccc12 (stereo not given) | > 40 | 186 | 0 | 22.6 | 57.4 | 0 | > 40 | 0 | > 40 | –
– | – | 6.33 | – | Cc1cccc(C(=O)c2nc(C(=O)O)cc3c2[nH]c2ccccc23)c1 | – | 34 | – | – | 16.4 | 98 | – | 100 | – | inactive
5.20 | 5.50 | 6.30 | – | Cc1ccc(C(=O)c2nc(C(=O)O)cc3c2[nH]c2ccccc23)cc1 | > 40 | 35 | – | > 40 | 17.7 | 100 | > 40 | 100 | > 40 | inactive
< 4.52 | < 4.52 | 6.18 | – | O=C(c1ccc([N+](=O)[O-])cc1)c1nccc2c1[nH]c1ccccc12 | > 40 | 6 | 100 | > 40 | 3.86 | 0 | > 40 | 100 | > 40 | –
– | – | – | – | COc1ccccc1C(=O)c1nc(C(=O)O)cc2c1[nH]c1ccccc12 | – | – | – | – | – | – | – | – | – | inactive
4.78 | – | 5.97 | – | O=C(c1cccc([N+](=O)[O-])c1)c1nccc2c1[nH]c1ccccc12 | > 40 | 20 | 96 | > 40 | 21.6 | 0 | > 40 | 95 | > 40 | –
– | – | – | – | O=C(O)c1cc2c([nH]c3ccccc32)c(C(=O)c2cccc([N+](=O)[O-])c2)n1 | – | – | – | – | – | – | – | – | – | inactive
< 4.52 | < 4.52 | 5.34 | – | COc1ccc(C(=O)c2nccc3c2[nH]c2ccccc23)cc1 | > 40 | 18 | 95 | > 40 | 83.4 | 0 | > 40 | 95 | > 40 | –
– | – | – | – | COc1cccc(C(=O)c2nc(C(=O)O)cc3c2[nH]c2ccccc23)c1 | – | – | – | – | – | – | – | – | – | inactive
< 4.52 | < 4.52 | 5.94 | – | O=C(c1cccc(Br)c1)c1nccc2c1[nH]c1ccccc12 | > 40 | 44 | – | > 40 | 51.4 | 97 | > 40 | 98 | > 40 | –
5.03 | < 4.52 | – | Not Active | CC(O)c1nccc2c1[nH]c1ccccc12 (stereo not given) | > 40 | – | 0 | > 40 | 0.28 | 0 | > 40 | 0 | > 40 | –
< 4.52 | < 4.52 | 5.16 | – | O=C(c1ccccc1Br)c1nccc2c1[nH]c1ccccc12 | > 40 | 8 | 89 | > 40 | 53.8 | 0 | > 40 | 37 | > 40 | –
5.05 | 4.85 | 6.13 | – | OC(c1ccc(Br)cc1)c1nccc2c1[nH]c1ccccc12 (stereo not given) | 19 | 95 | 34 | 14.5 | 70.1 | 0 | 15.9 | 21 | 13.3 | –
4.42 | 4.49 | – | – | COc1ccc2c(c1)c(CC(=O)O)c(C)n2C(=O)c1ccc(Cl)cc1 [INDOMETHACIN] | – | – | – | – | – | – | – | – | – | –
5.95 | 5.72 | – | – | O=c1cc(N2CCOCC2)oc2c(-c3ccccc3)cccc12 [LY-294002] | – | – | – | – | – | – | – | – | – | –
< 4.52 | < 4.52 | 6.29 | – | COC(=O)c1cc2c([nH]c3ccccc32)c(C(=O)c2ccc(OC)cc2)n1 | > 40 | 4 | – | > 40 | 1.95 | 98 | > 40 | 100 | > 40 | –

Compound | pIC50 [3] | pIC50 [9] | pEC50 [10] | EC50 [10] | GI50 [1] [µM] | selectivity ratio [2] | inhibition at 10 µM [4] [%] | GI50 [5] [µM] | CC50 [6] [µM] | inhibition at 1 µM [7] [%] | GI50 [8] [µM] | inhibition at 3 µM [11] [%] | GI50 [12] [µM] | Activity [13]
N=C(N)NN [PIMAGEDINE] | – | – | 4.65 | – | – | 16 | 42 | – | 358 | 8 | – | 21 | – | –
